Assay results from ChEMBL document CHEMBL1287787, “Design and synthesis of disubstituted thiophene and thiazole based inhibitors of JNK” (Bioorg Med Chem Lett, 2010).
Blank lines part the entries; values can stand above or below the compound they belong to.

Legend:
MDCK = test: Efflux ratio of permeability from […] side in MDCK cells expressing p-gp after 120 mins; type: ADME, cell-based, Canis lupus familiaris; conditions: dog, 2 h
[1] = Metabolic stability in human liver microsomes assessed as compound remaining after 30 mins; type: ADME, Microsome; conditions: read-out: Stability
Procedure, shortened: (§1)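 Test compound incubated with mouse or human liver microsomes for 30 min. Read-out is the percent of parent compound remaining at the end of the incubation.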

MDR1 = test: Permeability from apical to basolateral side of MDCK cells expressing MDR1 after 120 mins; type: ADME, cell-based, Canis lupus familiaris; conditions: dog, read-out: permeability
[2] = Metabolic stability in mouse liver microsomes assessed as compound remaining after 30 mins; type: ADME, Microsome; conditions: read-out: Stability; procedure, shortened: as §1
[3] = Solubility of compound in Hank's buffered salt solution; type: physicochemical
[4] = molecular target: T1, Mitogen-activated protein kinase 1 (Homo sapiens, UniProt P28482); test: Inhibition of recombinant Erk2 after 60 mins by TR-FRET assay
T1 sequence (P28482 whole entry): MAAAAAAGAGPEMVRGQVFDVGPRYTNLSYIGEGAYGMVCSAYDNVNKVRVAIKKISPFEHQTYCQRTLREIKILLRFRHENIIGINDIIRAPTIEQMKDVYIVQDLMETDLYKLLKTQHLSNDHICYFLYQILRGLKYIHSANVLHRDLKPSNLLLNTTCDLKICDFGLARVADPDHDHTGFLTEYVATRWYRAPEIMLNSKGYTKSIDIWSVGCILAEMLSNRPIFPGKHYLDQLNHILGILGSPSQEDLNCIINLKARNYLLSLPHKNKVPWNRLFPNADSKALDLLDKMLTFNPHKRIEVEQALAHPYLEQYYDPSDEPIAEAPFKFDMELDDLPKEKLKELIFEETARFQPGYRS

[5] = molecular target: Mitogen-activated protein kinase 9 (Homo sapiens, UniProt P45984); test: Inhibition of recombinant JNK2 after 60 mins by TR-FRET assay
Chain of Mitogen-activated protein kinase 9 (P45984 whole entry): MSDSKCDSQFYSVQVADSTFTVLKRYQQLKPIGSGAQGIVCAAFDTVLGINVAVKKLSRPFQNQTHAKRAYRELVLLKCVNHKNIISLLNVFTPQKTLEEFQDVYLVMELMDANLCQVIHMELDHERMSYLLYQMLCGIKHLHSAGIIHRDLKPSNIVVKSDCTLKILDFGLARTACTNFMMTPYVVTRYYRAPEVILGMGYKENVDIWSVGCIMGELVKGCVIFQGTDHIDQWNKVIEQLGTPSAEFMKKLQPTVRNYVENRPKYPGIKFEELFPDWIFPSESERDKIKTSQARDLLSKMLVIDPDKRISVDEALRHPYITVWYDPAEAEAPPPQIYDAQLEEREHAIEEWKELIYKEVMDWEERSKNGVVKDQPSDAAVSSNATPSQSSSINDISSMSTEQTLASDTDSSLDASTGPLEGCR

[6] = molecular target: T2, Mitogen-activated protein kinase 10 (Homo sapiens, UniProt P53779); test: Inhibition of recombinant JNK3 after 60 mins by TR-FRET assay
T2 sequence (P53779 whole entry): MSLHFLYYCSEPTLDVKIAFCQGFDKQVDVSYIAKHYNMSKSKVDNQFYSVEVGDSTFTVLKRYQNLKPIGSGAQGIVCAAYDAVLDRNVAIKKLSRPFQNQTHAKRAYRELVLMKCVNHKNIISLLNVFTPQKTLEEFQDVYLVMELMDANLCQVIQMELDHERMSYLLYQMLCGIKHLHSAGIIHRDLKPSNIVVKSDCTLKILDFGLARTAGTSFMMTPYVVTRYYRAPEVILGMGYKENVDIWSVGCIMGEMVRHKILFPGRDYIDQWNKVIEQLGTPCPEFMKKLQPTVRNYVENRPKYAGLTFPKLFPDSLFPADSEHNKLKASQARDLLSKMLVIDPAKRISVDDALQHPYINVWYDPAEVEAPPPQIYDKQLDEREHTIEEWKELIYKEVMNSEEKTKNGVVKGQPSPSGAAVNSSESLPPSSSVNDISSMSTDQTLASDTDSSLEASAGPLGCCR

[7] = molecular target: Mitogen-activated protein kinase 8 (Homo sapiens, UniProt P45983); test: Inhibition of recombinant JNK1 after 60 mins by TR-FRET assay
Chain of Mitogen-activated protein kinase 8 (P45983 whole entry): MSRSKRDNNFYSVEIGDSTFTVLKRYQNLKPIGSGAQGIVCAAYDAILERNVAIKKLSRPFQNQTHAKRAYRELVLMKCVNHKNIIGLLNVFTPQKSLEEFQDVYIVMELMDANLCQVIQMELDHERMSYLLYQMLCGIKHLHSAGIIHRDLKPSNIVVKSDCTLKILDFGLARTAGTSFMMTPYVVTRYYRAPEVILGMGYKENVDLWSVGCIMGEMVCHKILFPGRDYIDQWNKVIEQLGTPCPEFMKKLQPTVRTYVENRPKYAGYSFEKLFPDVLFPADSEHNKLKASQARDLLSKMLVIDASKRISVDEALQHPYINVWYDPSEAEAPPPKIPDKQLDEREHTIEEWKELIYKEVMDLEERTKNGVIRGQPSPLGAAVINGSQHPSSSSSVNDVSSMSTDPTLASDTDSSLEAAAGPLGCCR

[8] = molecular target: Mitogen-activated protein kinase 14 (Homo sapiens, UniProt Q16539); test: Inhibition of recombinant p38alpha after 60 mins by TR-FRET assay
Chain of Mitogen-activated protein kinase 14 (Q16539 whole entry): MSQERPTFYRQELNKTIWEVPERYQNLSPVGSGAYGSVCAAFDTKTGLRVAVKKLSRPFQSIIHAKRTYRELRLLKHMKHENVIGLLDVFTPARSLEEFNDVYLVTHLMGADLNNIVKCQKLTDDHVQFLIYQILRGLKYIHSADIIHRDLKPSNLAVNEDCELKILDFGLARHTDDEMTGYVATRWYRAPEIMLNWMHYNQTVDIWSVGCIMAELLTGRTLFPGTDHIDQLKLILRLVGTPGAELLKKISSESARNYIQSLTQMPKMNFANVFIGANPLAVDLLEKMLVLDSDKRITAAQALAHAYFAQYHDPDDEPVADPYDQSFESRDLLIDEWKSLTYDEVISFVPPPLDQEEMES

[9] = molecular target: T2, Mitogen-activated protein kinase 10; conditions: 10 uM
[10] = molecular target: Cyclin-dependent kinase 5/CDK5 activator 1 (Homo sapiens) (UniProt Q00535+Q15078); test: Inhibition of CDK5/p25 at 10 uM; type: protein-complex assay
[11] = molecular target: cAMP-dependent protein kinase catalytic subunit alpha (Homo sapiens) (UniProt P17612); test: Inhibition of PRKACA at 10 uM
[12] = molecular target: Protein-tyrosine kinase 2-beta (Homo sapiens) (UniProt Q14289); test: Inhibition of PTK2B at 10 uM
[13] = molecular target: Macrophage colony-stimulating factor 1 receptor (Homo sapiens) (UniProt P07333); test: Inhibition of CSF1R at 10 uM
[14] = molecular target: Protein kinase C beta type (Homo sapiens) (UniProt P05771); test: Inhibition of PRKCB1 at 10 uM
Chain of Protein kinase C beta type (Homo sapiens) (P05771 2-671 limits assumed): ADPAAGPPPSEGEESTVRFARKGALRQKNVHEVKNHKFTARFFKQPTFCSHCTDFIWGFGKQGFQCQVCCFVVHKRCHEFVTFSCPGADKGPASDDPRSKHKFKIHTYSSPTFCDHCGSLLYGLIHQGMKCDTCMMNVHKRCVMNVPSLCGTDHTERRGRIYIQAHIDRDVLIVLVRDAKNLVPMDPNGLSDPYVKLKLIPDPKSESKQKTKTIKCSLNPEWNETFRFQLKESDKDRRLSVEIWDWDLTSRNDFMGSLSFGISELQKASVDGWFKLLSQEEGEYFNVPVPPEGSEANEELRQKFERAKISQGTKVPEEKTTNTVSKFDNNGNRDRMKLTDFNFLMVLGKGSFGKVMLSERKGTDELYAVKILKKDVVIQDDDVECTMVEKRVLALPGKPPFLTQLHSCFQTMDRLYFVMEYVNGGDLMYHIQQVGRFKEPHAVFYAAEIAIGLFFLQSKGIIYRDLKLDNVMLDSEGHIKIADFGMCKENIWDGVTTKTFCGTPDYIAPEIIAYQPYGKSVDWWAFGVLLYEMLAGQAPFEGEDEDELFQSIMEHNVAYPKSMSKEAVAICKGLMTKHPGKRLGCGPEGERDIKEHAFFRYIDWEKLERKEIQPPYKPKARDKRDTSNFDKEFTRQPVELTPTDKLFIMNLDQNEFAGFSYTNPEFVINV

[15] = molecular target: Rho-associated protein kinase 2 (Homo sapiens) (UniProt O75116); test: Inhibition of ROCK2 at 10 uM
Chain of Rho-associated protein kinase 2 (Homo sapiens) (O75116 whole entry, looked up): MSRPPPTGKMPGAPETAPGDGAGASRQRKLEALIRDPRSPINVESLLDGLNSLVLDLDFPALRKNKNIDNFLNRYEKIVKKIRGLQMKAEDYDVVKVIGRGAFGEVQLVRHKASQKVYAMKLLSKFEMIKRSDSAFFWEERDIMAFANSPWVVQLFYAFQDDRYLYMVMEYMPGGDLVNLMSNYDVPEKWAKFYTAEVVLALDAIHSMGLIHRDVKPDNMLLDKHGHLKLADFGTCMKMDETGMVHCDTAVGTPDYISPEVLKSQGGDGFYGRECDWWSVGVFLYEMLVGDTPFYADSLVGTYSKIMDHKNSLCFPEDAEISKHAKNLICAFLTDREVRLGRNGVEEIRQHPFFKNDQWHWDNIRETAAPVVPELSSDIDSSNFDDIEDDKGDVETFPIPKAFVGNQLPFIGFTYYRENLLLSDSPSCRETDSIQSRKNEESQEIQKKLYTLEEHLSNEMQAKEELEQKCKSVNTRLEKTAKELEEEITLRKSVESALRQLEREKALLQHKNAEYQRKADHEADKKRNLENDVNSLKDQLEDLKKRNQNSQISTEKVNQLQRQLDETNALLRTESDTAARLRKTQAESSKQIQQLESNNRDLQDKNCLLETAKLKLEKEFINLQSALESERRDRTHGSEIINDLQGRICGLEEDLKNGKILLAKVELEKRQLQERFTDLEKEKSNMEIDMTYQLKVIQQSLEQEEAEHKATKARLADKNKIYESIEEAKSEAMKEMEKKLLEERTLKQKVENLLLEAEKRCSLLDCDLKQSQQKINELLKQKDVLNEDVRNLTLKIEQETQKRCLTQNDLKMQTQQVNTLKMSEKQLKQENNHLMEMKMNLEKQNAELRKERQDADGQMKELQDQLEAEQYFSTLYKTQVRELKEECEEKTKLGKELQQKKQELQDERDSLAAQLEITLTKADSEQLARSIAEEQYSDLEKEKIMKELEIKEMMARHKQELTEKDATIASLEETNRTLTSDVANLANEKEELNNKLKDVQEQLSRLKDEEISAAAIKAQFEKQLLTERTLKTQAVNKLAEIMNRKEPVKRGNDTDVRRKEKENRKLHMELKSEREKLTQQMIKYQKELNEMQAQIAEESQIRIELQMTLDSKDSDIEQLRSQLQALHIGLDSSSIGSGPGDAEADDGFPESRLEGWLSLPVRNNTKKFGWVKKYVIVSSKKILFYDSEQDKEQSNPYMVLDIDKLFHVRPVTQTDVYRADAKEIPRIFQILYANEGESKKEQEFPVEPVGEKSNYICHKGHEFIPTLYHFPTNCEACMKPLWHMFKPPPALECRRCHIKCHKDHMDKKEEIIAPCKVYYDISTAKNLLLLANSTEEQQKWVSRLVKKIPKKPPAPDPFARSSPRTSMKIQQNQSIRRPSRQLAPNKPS

[16] = molecular target: Dual specificity tyrosine-phosphorylation-regulated kinase 1B (Homo sapiens) (UniProt Q9Y463); test: Inhibition of DYRK1B at 10 uM
[17] = molecular target: Serine/threonine-protein kinase Chk1 (Homo sapiens) (UniProt O14757); test: Inhibition of CHEK1 at 10 uM
[18] = molecular target: Tyrosine-protein kinase JAK1 (Homo sapiens) (UniProt P23458); test: Inhibition of JAK1 at 10 uM
[19] = molecular target: Receptor-interacting serine/threonine-protein kinase 2 (Homo sapiens) (UniProt O43353); test: Inhibition of RIPK2 at 10 uM
[20] = molecular target: Serine/threonine-protein kinase 16 (Homo sapiens) (UniProt O75716); test: Inhibition of STK16 at 10 uM
Chain of Serine/threonine-protein kinase 16 (Homo sapiens) (O75716 whole entry): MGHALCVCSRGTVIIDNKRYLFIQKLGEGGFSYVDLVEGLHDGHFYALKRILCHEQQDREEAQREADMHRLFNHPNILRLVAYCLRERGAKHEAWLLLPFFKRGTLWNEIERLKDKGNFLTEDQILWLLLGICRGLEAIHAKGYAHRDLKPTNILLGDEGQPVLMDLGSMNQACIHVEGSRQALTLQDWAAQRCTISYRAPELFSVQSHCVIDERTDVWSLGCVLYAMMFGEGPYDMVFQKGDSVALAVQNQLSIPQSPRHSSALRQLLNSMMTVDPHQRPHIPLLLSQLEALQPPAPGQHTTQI

[21] = molecular target: Dual specificity protein kinase TTK (Homo sapiens) (UniProt P33981); test: Inhibition of TTK at 10 uM
[22] = molecular target: Serine/threonine-protein kinase MARK2 (Homo sapiens) (UniProt Q7KZI7); test: Inhibition of MARK2 at 10 uM
[23] = molecular target: Dual specificity protein kinase CLK1 (Homo sapiens) (UniProt P49759); test: Inhibition of CLK1 at 10 uM
[24] = molecular target: Serine/threonine-protein kinase PLK1 (Homo sapiens) (UniProt P53350); test: Inhibition of PLK1 at 10 uM
[25] = molecular target: Serine/threonine-protein kinase 3 (Homo sapiens) (UniProt Q13188); test: Inhibition of STK3 at 10 uM
[26] = molecular target: Tyrosine-protein kinase Lck (Homo sapiens) (UniProt P06239); test: Inhibition of LCK at 10 uM
[27] = molecular target: Glycogen synthase kinase-3 beta (Homo sapiens) (UniProt P49841); test: Inhibition of GSK3-beta at 10 uM
[28] = molecular target: PI3-kinase p110-alpha/p85-alpha (Homo sapiens) (UniProt P27986+P42336); test: Inhibition of PIK3CA/PIK3R1 at 10 uM; type: protein-complex assay
[29] = molecular target: Insulin receptor (Homo sapiens) (UniProt P06213); test: Inhibition of INSR at 10 uM
[30] = molecular target: Calcium/calmodulin-dependent protein kinase type II subunit alpha (Homo sapiens) (UniProt Q9UQM7); test: Inhibition of CAMK2A at 10 uM
[31] = molecular target: Cyclin-dependent kinase 2/cyclin A (Homo sapiens) (UniProt P24941+P20248+P78396); test: Inhibition of CDK2/cyclin A at 10 uM; type: protein-complex assay
[32] = molecular target: Cyclin-dependent kinase 1/cyclin B (Homo sapiens) (UniProt P06493+P14635+Q8WWL7+O95067); test: Inhibition of CDK1/cyclin B at 10 uM; type: protein-complex assay
[33] = molecular target: RAC-alpha serine/threonine-protein kinase (Homo sapiens) (UniProt P31749); test: Inhibition of AKT1 at 10 uM
[34] = molecular target: Tyrosine-protein kinase SYK (Homo sapiens) (UniProt P43405); test: Inhibition of SYK at 10 uM
[35] = molecular target: Serine/threonine-protein kinase PLK3 (Homo sapiens) (UniProt Q9H4B4); test: Inhibition of PLK3 at 10 uM
[36] = molecular target: Receptor-type tyrosine-protein kinase FLT3 (Homo sapiens) (UniProt P36888); test: Inhibition of FLT3 at 10 uM
[37] = molecular target: Serine/threonine-protein kinase PAK 4 (Homo sapiens) (UniProt O96013); test: Inhibition of PAK4 at 10 uM
Chain of Serine/threonine-protein kinase PAK 4 (Homo sapiens) (O96013 whole entry, looked up): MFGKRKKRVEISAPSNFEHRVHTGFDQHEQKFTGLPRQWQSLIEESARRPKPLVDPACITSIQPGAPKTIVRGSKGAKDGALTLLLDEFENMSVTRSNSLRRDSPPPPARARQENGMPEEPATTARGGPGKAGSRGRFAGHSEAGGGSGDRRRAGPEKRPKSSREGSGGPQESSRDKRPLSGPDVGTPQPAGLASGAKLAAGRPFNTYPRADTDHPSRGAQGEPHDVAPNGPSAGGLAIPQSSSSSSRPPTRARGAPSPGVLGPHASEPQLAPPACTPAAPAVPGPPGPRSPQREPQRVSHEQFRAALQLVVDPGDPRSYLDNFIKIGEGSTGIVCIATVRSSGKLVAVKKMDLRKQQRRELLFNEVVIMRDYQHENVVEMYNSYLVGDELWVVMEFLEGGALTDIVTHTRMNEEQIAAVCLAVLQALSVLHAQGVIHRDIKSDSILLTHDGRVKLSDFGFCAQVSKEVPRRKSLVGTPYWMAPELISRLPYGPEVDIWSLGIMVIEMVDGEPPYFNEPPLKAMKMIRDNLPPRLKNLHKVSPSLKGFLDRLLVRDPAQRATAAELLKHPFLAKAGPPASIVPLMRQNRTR

[38] = tested on: RAF proto-oncogene serine/threonine-protein kinase (Homo sapiens), P04049 [Y340D,Y341D]; test: Inhibition of RAF1 Y340D/Y341D mutant at 10 uM
[39] = molecular target: Proto-oncogene tyrosine-protein kinase receptor Ret (Homo sapiens) (UniProt P07949); test: Inhibition of RET at 10 uM
[40] = molecular target: Aurora kinase A (Homo sapiens) (UniProt O14965); test: Inhibition of AURKA at 10 uM
[41] = molecular target: Platelet-derived growth factor receptor alpha (Homo sapiens) (UniProt P16234); test: Inhibition of PDGFRA at 10 uM
[42] = molecular target: Tyrosine-protein kinase ABL1 (Homo sapiens) (UniProt P00519); test: Inhibition of ABL1 at 10 uM
[43] = molecular target: Serine/threonine-protein kinase PLK2 (Homo sapiens) (UniProt Q9NYY3); test: Inhibition of PLK2 at 10 uM
[44] = molecular target: Receptor tyrosine-protein kinase erbB-4 (Homo sapiens) (UniProt Q15303); test: Inhibition of ERBB4 at 10 uM
[45] = molecular target: T1, Mitogen-activated protein kinase 1; test: Inhibition of MAPK1 at 10 uM

SMILES: O=C(Cc1cccc2cnccc12)Nc1ccsc1-c1cscn1
Ratio (MDCK): 1.1
remaining at 0.5 h [1]: 4%
Papp A→B at 2 h (MDR1): 26.1 ×10⁻⁶ cm/s
IC50 [8]: > 50000 nM
remaining at 0.5 h [2]: 1%
solubility [3]: 90 µM
IC50 [4]: > 50000 nM
IC50 [5]: 940 nM
IC50 [6]: 160 nM
IC50 [7]: 140 nM

SMILES: COC(=O)c1ncsc1NC(=O)Cc1cccc2cnccc12
Ratio (MDCK): 0.8
remaining at 0.5 h [1]: 41%
IC50 [8]: > 50000 nM
remaining at 0.5 h [2]: 11%
IC50 [4]: > 50000 nM
IC50 [5]: 5300 nM
IC50 [6]: 1600 nM
IC50 [7]: 1700 nM

SMILES: O=C(Cc1cccc2cnccc12)Nc1scnc1-c1cnccn1
Ratio (MDCK): 0.73
remaining at 0.5 h [1]: 2%
IC50 [8]: > 50000 nM
remaining at 0.5 h [2]: 3%
IC50 [4]: > 50000 nM
IC50 [5]: 2000 nM
IC50 [6]: 470 nM
IC50 [7]: 410 nM

More lines, now with the values ahead:

Ratio (MDCK): 4.2
remaining at 0.5 h [1]: 67%
Papp A→B at 2 h (MDR1): 6 ×10⁻⁶ cm/s
remaining at 0.5 h [2]: 23%
solubility [3]: > 100 µM
IC50 [4]: > 50000 nM
IC50 [5]: 710 nM
IC50 [6]: 560 nM
IC50 [7]: 270 nM
SMILES: O=C(Cc1cccc2ncccc12)Nc1ccsc1-c1nnc[nH]1

Inihibition [9]: 69%
Inihibition [10]: 9%
Inihibition [11]: 14%
Inihibition [12]: 6%
Ratio (MDCK): 1.9
Inihibition [13]: 33%
Inihibition [14]: 18%
Inihibition [15]: 3%
Inihibition [16]: 21%
Inihibition [17]: 8%
Inihibition [18]: 4%
remaining at 0.5 h [1]: 79%
Inihibition [19]: 16%
Inihibition [20]: 9%
Inihibition [21]: 85%
Inihibition [22]: 8%
IC50 [8]: > 50000 nM
Inihibition [23]: 7%
Inihibition [24]: 8%
Inihibition [25]: 5%
Inihibition [26]: 6%
Inihibition [27]: 13%
Inihibition [28]: 31%
remaining at 0.5 h [2]: 50%
Inihibition [29]: 3%
Inihibition [30]: 9%
Inihibition [31]: 9%
Inihibition [32]: 4%
Inihibition [33]: 2%
Inihibition [34]: 6%
Inihibition [35]: 17%
Inihibition [36]: 37%
IC50 [4]: > 50000 nM
Inihibition [37]: -4%
Inihibition [38]: 5%
Inihibition [39]: 21%
Inihibition [40]: 27%
Inihibition [41]: 7%
Inihibition [42]: 7%
IC50 [5]: 470 nM
Inihibition [43]: 24%
IC50 [6]: 77 nM
Inihibition [44]: 4%
Inihibition [45]: 16%
IC50 [7]: 48 nM
SMILES: O=C(Cc1cccc2cnccc12)Nc1scnc1-c1cscn1

remaining at 0.5 h [1]: 49%
Papp A→B at 2 h (MDR1): 7 ×10⁻⁶ cm/s
IC50 [8]: > 50000 nM
remaining at 0.5 h [2]: 1%
IC50 [4]: > 50000 nM
IC50 [5]: > 50000 nM
IC50 [6]: 31000 nM
IC50 [7]: 23900 nM
SMILES: COc1ccc(CC(=O)Nc2ccsc2-c2cn(C)cn2)cc1

Ratio (MDCK): 5
remaining at 0.5 h [1]: 14%
IC50 [8]: > 50000 nM
remaining at 0.5 h [2]: 15%
IC50 [4]: 24000 nM
IC50 [5]: 2600 nM
IC50 [6]: 820 nM
IC50 [7]: 710 nM
SMILES: O=C(Cc1cccc2cnccc12)Nc1scnc1-c1ncn[nH]1
